Format in all cases: functional
Assay [1] has as its system Staphylococcus aureus. Kind of assay: Antibacterial activity against ermA-constitutive resistant Staphylococcus aureus after 20 hrs by agar dilution method. The procedure, abridged: (§1)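 Agar dilution MIC. The inoculum came from a seed culture in Sensitivity test broth. A 5 µl portion of a cell suspension of about 10^6 CFU/ml was inoculated onto Sensitivity disk agar supplemented with 5% horse blood. Plates were incubated at 37 °C for 20 h, then MIC was read.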

Assay [2] relates to Streptococcus pyogenes. Nature of the assay: Antibacterial activity against mefE efflux-resistant Streptococcus pyogenes after 20 hrs by agar dilution method. The procedure, abridged: (§2)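 Agar dilution MIC. Streptococcal strains were pre-cultured on blood agar plates. A 5 µl portion of a cell suspension of about 10^6 CFU/ml was inoculated onto Sensitivity disk agar supplemented with 5% horse blood. Plates were incubated at 37 °C for 20 h, then MIC was read.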
A general note: Agar dilution tests growth on a series of plates holding different concentrations.

The subject of assay [3] is Staphylococcus aureus. Nature of the assay: Antibacterial activity against ermB-inducible resistant Staphylococcus aureus after 20 hrs by agar dilution method. The procedure, abridged:
as §1

Assay [4] has as its system Streptococcus pyogenes. Nature of the assay: Antibacterial activity against ermB-constitutive resistant Streptococcus pyogenes after 20 hrs by agar dilution method. The essentials: as §2
Assay [5] concerns Haemophilus influenzae. Kind of assay: Antibacterial activity against susceptible Haemophilus influenzae after 20 hrs by agar dilution method. The procedure, abridged: (§3)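 MIC by agar dilution. Strains grown on blood agar plates for seed culture. About 5 µl of a suspension of roughly 10^6 CFU/ml spotted onto Sensitivity disk agar with 5% horse blood. Plates incubated at 37 °C for 20 h, then MIC read.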

Assay [6] has as its system Streptococcus pneumoniae. Nature of the assay: Antibacterial activity against mefE efflux-resistant Streptococcus pneumoniae after 20 hrs by agar dilution method. The essentials:
as §2

The subject of assay [7] is Staphylococcus aureus. Kind of assay: Antibacterial activity against standard Staphylococcus aureus after 20 hrs by agar dilution method. The procedure, abridged:
as §1

In assay [8] the test system is Staphylococcus aureus. Kind of assay: Antibacterial activity against susceptible Staphylococcus aureus after 20 hrs by agar dilution method. The procedure, abridged:
as §1

The subject of assay [9] is Staphylococcus aureus. Kind of assay: Antibacterial activity against ermC-inducible resistant Staphylococcus aureus after 20 hrs by agar dilution method. The procedure, abridged:
as §1

The test system of assay [10] is Streptococcus pneumoniae. Nature of the assay: Antibacterial activity against ermB-inducible resistant Streptococcus pneumoniae after 20 hrs by agar dilution method. The essentials: as §2
The subject of assay [11] is Streptococcus pneumoniae. Nature of the assay: Antibacterial activity against susceptible Streptococcus pneumoniae after 20 hrs by agar dilution method. The essentials:
as §3

For assay [12], the system named is Streptococcus pyogenes. Nature of the assay: Antibacterial activity against standard Streptococcus pyogenes after 20 hrs by agar dilution method. The procedure, abridged: as §3
The test system of assay [13] is Haemophilus influenzae. Kind of assay: Antibacterial activity against standard Haemophilus influenzae after 20 hrs by agar dilution method. The procedure, abridged: as §3
In assay [14] the test system is Streptococcus pneumoniae. Nature of the assay: Antibacterial activity against ermB-constitutive resistant Streptococcus pneumoniae after 20 hrs by agar dilution method. The procedure, abridged: as §2
In assay [15] the test system is Moraxella catarrhalis. Kind of assay: Antibacterial activity against standard Moraxella catarrhalis after 20 hrs by agar dilution method. The essentials: as §3

The source of these data is ChEMBL document CHEMBL1157144, “Novel 16-membered macrolides modified at C-12 and C-13 positions of midecamycin A1 and miokamycin. Part 1: Synthesis and evaluation of 12,13-carbamate and 12-arylalkylamino-13-hydroxy analogues” (2008).

SMILES strings stand for the structures. ≈ marks a conversion by molar mass, not a printed value.

In the case of `CCC(=O)O[C@@H]1CC(=O)O[C@H](C)C[C@H](O)[C@H](N(C)CCCc2ccccc2)/C=C/[C@H](OC(C)=O)[C@H](C)C[C@H](CC=O)[C@H](O[C@@H]2O[C@H](C)[C@@H](O)[C@H](N(C)C)[C@H]2O)[C@H]1OC`, the MIC in assay [1] is greater than 100 µg/mL; in [2], 0.78 µg/mL (≈ 0.95 µM); in [3] it was 1.56 µg/mL (≈ 1.9 µM); in [4], greater than 100 µg/mL; in assay [5], 3.13 µg/mL (≈ 3.81 µM); in assay [6], 0.39 µg/mL (≈ 0.475 µM). Moreover, the MIC in [7] was 0.39 µg/mL (≈ 0.475 µM); in assay [8], 0.78 µg/mL (≈ 0.95 µM); in [9] it was 1.56 µg/mL (≈ 1.9 µM); in [10], greater than 100 µg/mL; in [11], 0.2 µg/mL (≈ 0.244 µM); in assay [12], 0.39 µg/mL (≈ 0.475 µM). The MIC was 0.39 µg/mL (≈ 0.475 µM) in assay [13], greater than 100 µg/mL in assay [14] and 0.025 µg/mL (≈ 0.0305 µM) in assay [15].

For `CCC(=O)O[C@@H]1CC(=O)O[C@H](C)C[C@@H]2OC(=O)N[C@@H]2/C=C/[C@H](OC(C)=O)[C@H](C)C[C@H](CC=O)[C@H](O[C@@H]2O[C@H](C)[C@@H](O[C@H]3C[C@@](C)(O)[C@@H](OC(=O)CC)[C@H](C)O3)[C@H](N(C)C)[C@H]2O)[C@H]1OC`, the MIC is greater than 100 µg/mL in [1]; 0.2 µg/mL (≈ 0.219 µM) in assay [2]; 0.39 µg/mL (≈ 0.426 µM) in [3]; greater than 100 µg/mL in assay [4]; 6.25 µg/mL (≈ 6.83 µM) in [5]; 0.2 µg/mL (≈ 0.219 µM) in assay [6]. Besides, the MIC is 0.39 µg/mL (≈ 0.426 µM) in assay [7]; 0.39 µg/mL (≈ 0.426 µM) in assay [8]; 0.78 µg/mL (≈ 0.852 µM) in [9]; greater than 100 µg/mL in assay [10]; 0.2 µg/mL (≈ 0.219 µM) in [11]; 0.78 µg/mL (≈ 0.852 µM) in assay [13]. For the same molecule, the MIC in assay [14] is greater than 100 µg/mL; in assay [15], 0.39 µg/mL (≈ 0.426 µM).

For the molecule `CCC(=O)O[C@@H]1CC(=O)O[C@H](C)C[C@H](O)[C@H](N(C)CCCCCc2ccccc2)/C=C/[C@H](OC(C)=O)[C@H](C)C[C@H](CC=O)[C@H](O[C@@H]2O[C@H](C)[C@@H](O[C@H]3C[C@@](C)(O)[C@@H](OC(=O)CC)[C@H](C)O3)[C@H](N(C)C)[C@H]2O)[C@H]1OC`, the MIC is greater than 100 µg/mL in assay [1]; 0.2 µg/mL (≈ 0.191 µM) in [2]; 0.78 µg/mL (≈ 0.743 µM) in assay [3]; 25 µg/mL (≈ 23.8 µM) in assay [4]; 25 µg/mL (≈ 23.8 µM) in assay [5]; 0.2 µg/mL (≈ 0.191 µM) in assay [6]. Also, the MIC was found to be 0.39 µg/mL (≈ 0.372 µM) in assay [7]; 0.39 µg/mL (≈ 0.372 µM) in assay [8]; 0.39 µg/mL (≈ 0.372 µM) in assay [9]; 12.5 µg/mL (≈ 11.9 µM) in assay [10]; 0.1 µg/mL (≈ 0.0953 µM) in assay [11]; 3.13 µg/mL (≈ 2.98 µM) in [13]. The MIC was found to be 100 µg/mL (≈ 95.3 µM) in assay [14] and 0.39 µg/mL (≈ 0.372 µM) in [15].

`CCC(=O)O[C@@H]1CC(=O)O[C@H](C)C[C@@H]2OC(=O)N(CCc3ccccc3)[C@@H]2/C=C/[C@H](OC(C)=O)[C@H](C)C[C@H](CC=O)[C@H](O[C@@H]2O[C@H](C)[C@@H](O[C@H]3C[C@@](C)(O)[C@@H](OC(=O)CC)[C@H](C)O3)[C@H](N(C)C)[C@H]2O)[C@H]1OC`: the MIC was greater than 100 µg/mL in [1]; 0.1 µg/mL (≈ 0.0981 µM) in [2]; 6.25 µg/mL (≈ 6.13 µM) in assay [3]; greater than 100 µg/mL in assay [4]; 25 µg/mL (≈ 24.5 µM) in [5]; 0.2 µg/mL (≈ 0.196 µM) in [6]. Further, the MIC in [7] amounted to 0.78 µg/mL (≈ 0.765 µM); in assay [8] it was 0.39 µg/mL (≈ 0.383 µM); in assay [9], 1.56 µg/mL (≈ 1.53 µM); in assay [10], 50 µg/mL (≈ 49.1 µM); in assay [11], 0.2 µg/mL (≈ 0.196 µM); in assay [13] it was 3.13 µg/mL (≈ 3.07 µM). Besides, the MIC in assay [14] is greater than 100 µg/mL; in [15] it was 0.78 µg/mL (≈ 0.765 µM).
